The record followed here is ChEMBL document CHEMBL3102843, “Synthesis and antifungal activity of substituted 2,4,6-pyrimidinetrione carbaldehyde hydrazones” (Bioorg Med Chem, 2014).

In series [1] the test system is HepG2. Nature of the series: Cytotoxicity against human HepG2 cells assessed as cell viability at 2 to 200 ug/ml after 24 hrs by MTT assay. Format: cell-based. Particulars: hepg2, 24 h. The method in brief:
(§1)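 MTT (tetrazolium) assay in Vero and HepG2 cells. Cells were pre-grown 24 h at 37 °C/5% CO₂ in DMEM with 10% FBS. Compounds diluted in media at the fungal MIC and at 5×, 10× and 100× MIC, then exposed 24 h. Dye was added for 1–4 h, then stop solution for 1 h at RT; A570 read. Viability was taken as % of 1% DMSO no-drug wells, with 0.1% saponin as death control. Triplicate, mean ± SD.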

The test system of series [2] is Candida albicans. Nature of the series: Antifungal activity against Candida albicans ATCC 10231 after 48 to 72 hrs by broth microdilution method. It is filed as functional. The method in brief: (§2)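 Broth microdilution per NCCLS. Organisms were subcultured on Sabouraud agar. Inoculum was 5–7 colonies from YM agar in sterile water, adjusted to 0.5 McFarland at 530 nm (1–5×10⁶ cells/mL stock), held 30 min at RT, then diluted 1:50 in HEPES-buffered RPMI 1640. DMSO stocks were twofold-diluted, with final DMSO ≤1%. Plates ran 48–72 h at 35 °C, humid. MIC is the lowest concentration giving ≥80% growth reduction vs drug-free wells, scored visually. Fluconazole or amphotericin B ran as drug control.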

Series [3] concerns Nakaseomyces glabratus. Nature of the series: Antifungal activity against Candida glabrata ATCC 48435 after 48 to 72 hrs by broth microdilution method. Format: functional. The method in brief: as §2
A short description of series [4]: Cytotoxicity against african green monkey Vero cells assessed as cell viability at 2 to 200 ug/ml after 24 hrs by MTT assay. It is filed as cell-based. Particulars: chlorocebus sabaeus, read-out: Activity. The method, boiled down: as §1
For series [5], the system named is Nakaseomyces glabratus. Nature of the series: Antifungal activity against Candida glabrata ATCC 48435 at 31 ug/ml after 48 to 72 hrs by broth microdilution method. Format: functional.
For series [6], the system named is Nakaseomyces glabratus. The series can be described thus: Antifungal activity against Candida glabrata ATCC 48435 at 62 ug/ml after 48 to 72 hrs by broth microdilution method. Format: functional.
Series [7] can be described thus: Cytotoxicity against african green monkey Vero cells assessed as cell viability at 10 times MIC80 for fungus after 24 hrs by MTT assay. Particulars: chlorocebus sabaeus, read-out: Activity. Format: cell-based. The method, boiled down:
as §1

Series [8] deals with Candida albicans. The series can be described thus: Antifungal activity against Candida albicans ATCC 10231 at 8 ug/ml after 48 to 72 hrs by broth microdilution method. It is filed as functional.
Series [9] can be described thus: Cytotoxicity against african green monkey Vero cells assessed as cell viability at 8 to 800 ug/ml after 24 hrs by MTT assay. Format: cell-based. Particulars: chlorocebus sabaeus, read-out: Activity. The method, boiled down: as §1
Series [10] concerns HepG2. Nature of the series: Cytotoxicity against human HepG2 cells assessed as cell viability at 8 to 800 ug/ml after 24 hrs by MTT assay. It is filed as cell-based. Particulars: hepg2, 24 h. The method in brief:
as §1

The subject of series [11] is Nakaseomyces glabratus. Nature of the series: Antifungal activity against Candida glabrata CS 177.93 at 0.195 to 100 uM after 24 to 48 hrs in presence of 3% ethanol. Format: functional, organism-based. The method in brief:
(§3)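 Cells grown overnight in YPD at 30 °C, washed, then seeded at ~10³ cells/well (10⁴ cells/mL) in YPD (2% glucose), YPG (3% glycerol) or YPE (3% ethanol), pH 6.5. Drug at 0 and 0.195–100, final DMSO 0.5%. Two repeat experiments.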

Series [12] deals with Candida albicans. The series can be described thus: Antifungal activity against Candida albicans SC5314 at 0.195 to 100 uM after 24 to 48 hrs in presence of 2% glucose. It is filed as functional, organism-based. The method, boiled down:
as §3

For series [13], the system named is Candida albicans. Nature of the series: Antifungal activity against Candida albicans SC5314 at 0.195 to 100 uM after 24 to 48 hrs in presence of 3% glycerol. It is filed as functional, organism-based. The method, boiled down: as §3
In series [14] the test system is Candida albicans. Nature of the series: Antifungal activity against Candida albicans. Format: functional, organism-based. The method in brief: as §2
In series [15] the test system is Candida albicans. Nature of the series: Antifungal activity against Candida albicans SC5314 at 0.195 to 100 uM after 24 to 48 hrs in presence of 3% ethanol. Format: functional, organism-based. The method, boiled down: as §3
Series [16] concerns Nakaseomyces glabratus. Nature of the series: Antifungal activity against Candida glabrata CS 177.93 at 0.195 to 100 uM after 24 to 48 hrs in presence of 2% glucose. Format: functional, organism-based. The method, boiled down:
as §3

Series [17] deals with Nakaseomyces glabratus. The series can be described thus: Antifungal activity against Candida glabrata CS 177.93 at 0.195 to 100 uM after 24 to 48 hrs in presence of 3% glycerol. Format: functional, organism-based. The method in brief: as §3
Series [18] deals with Nakaseomyces glabratus. The series can be described thus: Antifungal activity against Candida glabrata ATCC 48435 at 16 ug/ml after 48 to 72 hrs by broth microdilution method. Format: functional.
In series [19] the test system is Candida albicans. Nature of the series: Antifungal activity against Candida albicans ATCC 10231 at 62 ug/ml after 48 to 72 hrs by broth microdilution method. It is filed as functional.
Series [20] relates to Candida albicans. The series can be described thus: Antifungal activity against Candida albicans ATCC 10231 at 16 ug/ml after 48 to 72 hrs by broth microdilution method. It is filed as functional.
In series [21] the test system is Candida albicans. The series can be described thus: Antifungal activity against Candida albicans ATCC 10231 at 125 ug/ml after 48 to 72 hrs by broth microdilution method. It is filed as functional, organism-based. The method, boiled down:
(§4)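 Broth microdilution per NCCLS. Inocula come from 5–7 colonies on YM agar, suspended in sterile water and adjusted to 0.5 McFarland at 530 nm (stock 1×10⁶–5×10⁶ cells/mL), then diluted 1:50 in HEPES-buffered RPMI 1640. Compounds in DMSO (final ≤1%) are added as a 10-fold dilution into the suspension. Plates run 48–72 h at 35 °C, humid. Growth is scored visually; the endpoint is ≥80% reduction versus drug-free wells.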

The test system of series [22] is Nakaseomyces glabratus. The series can be described thus: Antifungal activity against Candida glabrata ATCC 48435 at 125 ug/ml after 48 to 72 hrs by broth microdilution method. It is filed as functional, organism-based. The method, boiled down:
as §4

In brackets after ≈: the same amount, converted by molar mass. Activity calls are given as the source filed them. Unless noted, no cut-off for these calls is given here. Some results are limits rather than exact numbers.

Consider `C/C(=N\Nc1ccccc1)C1C(=O)N(C)C(=O)N(C)C1=O`, for which the Activity entry in the series with HepG2 [1] is “Toxic”. In addition, the MIC80 in the series with Candida albicans [2] and against Nakaseomyces glabratus [3] was 2 µg/mL (≈ 6.94 µM) in each case. For the same molecule, the viability at 24 h in [4] is 35%.

`CN/N=C(\C)C1C(=O)NC(=O)NC1=O` came in with an inhibition at 31 µg/mL in the series on Nakaseomyces glabratus [5] below 50%. The MIC80 result in the series with Candida albicans [2] was “inactive”. The molecule further gave an MIC80 with Nakaseomyces glabratus [3] of 31 µg/mL (≈ 156 µM).

As to `COc1ccc(C(=O)N/N=C/C2C(=O)NC(=O)NC2=O)cc1`, in the series on Nakaseomyces glabratus [6], the inhibition at 62 µg/mL is below 50%. The MIC80 entry in the series with Candida albicans [2] is “inactive”. Further, in the series with Nakaseomyces glabratus [3], the MIC80 amounted to 62 µg/mL (≈ 204 µM).

On to `C/C(=N\Nc1ccc([N+](=O)[O-])cc1)C1C(=O)NC(=O)NC1=O`, for which the Activity entry in the series with HepG2 [1] is listed as “Toxic”. The MIC80 against Candida albicans [2] and in the series with Nakaseomyces glabratus [3] was 2 µg/mL (≈ 6.55 µM) each time. Also, the viability at 24 h in series [4] came out at 35%.

`CN1C(=O)C(/C=N/Nc2ccccc2)C(=O)N(C)C1=O`: the Activity entry with HepG2 [1] was “Toxic”. For the same molecule, the MIC80 came to 4 µg/mL (≈ 14.6 µM) in the series with Candida albicans [2] and 2 µg/mL (≈ 7.29 µM) against Nakaseomyces glabratus [3]. Also, the viability at 24 h in series [7] was found to be 80%.

In the series on Candida albicans [8], `CN1C(=O)C(/C=N/c2ccccc2O)C(=O)N(C)C1=O` displayed an inhibition at 8 µg/mL below 50%. The viability at 24 h in series [9] turned out to be 35%. In addition, the MIC80 in the series on Candida albicans [2] was 8 µg/mL (≈ 29.1 µM). Besides, in the series on Nakaseomyces glabratus [3], the MIC80 result is “inactive”. In addition, in the series with HepG2 [10], the Activity result is “Toxic”.

Turning to `O=C1NC(=O)C(/C=N/Nc2ccc([N+](=O)[O-])cc2)C(=O)N1`, the result with Nakaseomyces glabratus [11], in the series on Candida albicans [12], with Candida albicans [13], with Candida albicans [15], in the series with Nakaseomyces glabratus [16] and in the series with Nakaseomyces glabratus [17] was Active. Besides, the figures for the Activity entry with HepG2 [1] and with Candida albicans [14] were “Toxic” and “Dose-dependent effect”, respectively. Also, the MIC80 with Candida albicans [2] was 2 µg/mL (≈ 6.87 µM); in the series on Nakaseomyces glabratus [3], 1 µg/mL (≈ 3.43 µM). Besides, the viability at 24 h in series [7] was 80%.

As to `O=C1NC(=O)C(/C=N/NC(=O)c2ccc([N+](=O)[O-])cc2)C(=O)N1`, the inhibition at 16 µg/mL with Nakaseomyces glabratus [18] was below 50%. In the series on Candida albicans [19], this molecule had an inhibition at 62 µg/mL below 50%. The MIC80 with Candida albicans [2] turned out to be 62 µg/mL (≈ 194 µM); in the series with Nakaseomyces glabratus [3], 16 µg/mL (≈ 50.1 µM).

On to `CN/N=C/C1C(=O)N(C)C(=O)N(C)C1=O`, for which, in the series on Candida albicans [19], the inhibition at 62 µg/mL was below 50%. Also, the values for the MIC80 with Candida albicans [2] and in the series with Nakaseomyces glabratus [3] were 62 µg/mL (≈ 292 µM) and 125 µg/mL (≈ 589 µM), respectively.

`COc1ccc(C(=O)N/N=C/C2C(=O)N(C)C(=O)N(C)C2=O)cc1` returned an inhibition at 62 µg/mL in the series on Candida albicans [19] below 50%. Also, the MIC80 in the series with Candida albicans [2] was 62 µg/mL (≈ 187 µM); against Nakaseomyces glabratus [3] it was 31 µg/mL (≈ 93.3 µM).

Turning to `CN1C(=O)C(/C=N/Nc2ccc([N+](=O)[O-])cc2)C(=O)N(C)C1=O`, in the series on HepG2 [1], the Activity entry is “Toxic”. For the same molecule, the MIC80 in the series with Candida albicans [2] and against Nakaseomyces glabratus [3] was 2 µg/mL (≈ 6.26 µM) throughout. In series [7], the viability at 24 h stood at 80%.

The molecule `CN1C(=O)C(/C=N/NC(=O)c2ccc([N+](=O)[O-])cc2)C(=O)N(C)C1=O` came in with an inhibition at 62 µg/mL with Candida albicans [19] below 50%. Also, the MIC80 in the series with Candida albicans [2] was determined as 62 µg/mL (≈ 179 µM); in the series on Nakaseomyces glabratus [3] it was 125 µg/mL (≈ 360 µM).

Consider `Cc1ccc(S(=O)(=O)N/N=C/C2C(=O)NC(=O)NC2=O)cc1`, for which the inhibition at 16 µg/mL in the series on Candida albicans [20] was below 50%. Also, the MIC80 in the series on Candida albicans [2] stood at 16 µg/mL (≈ 49.3 µM). Moreover, the MIC80 entry with Nakaseomyces glabratus [3] is “inactive”.

As to `O=C1NC(=O)C(CCCC2CCCCC2)C(=O)N1`, the result in the series with Candida albicans [21] and in the series with Nakaseomyces glabratus [22] was inactive.

`O=C1NC(=O)N(c2ccccc2)C(=O)C1C(=O)c1ccc(O)cc1` (stereo not drawn): the result in the series on Candida albicans [21] and in the series on Nakaseomyces glabratus [22] was inactive.

Molecule `O=C1NC(=O)C(/C=N/c2ccccc2O)C(=O)N1` had an inhibition at 8 µg/mL with Candida albicans [8] below 50%. Moreover, the MIC80 against Candida albicans [2] was 8 µg/mL (≈ 32.4 µM). Besides, the MIC80 entry in the series with Nakaseomyces glabratus [3] is “inactive”.

On to `O=C1NC(=O)C(C(=O)c2ccccc2)C(=O)N1`, for which the outcome in the series on Candida albicans [21] and in the series with Nakaseomyces glabratus [22] was inactive.
